Laboratory results as given in ChEMBL document CHEMBL5634103 (Eur J Med Chem, 2023).
pIC50, pKi: −log10 of the molar value.

Key:
D(3) dopamine receptor [1] = target: T1, D(3) dopamine receptor (Homo sapiens, UniProt P35462); assay: Displacement of [125I]IABN from human D3 receptor expressed in HEK cells measured after 60 mins by gamma counting method; assay type: cell-based
D(2) dopamine receptor [2] = target: T2, D(2) dopamine receptor (Homo sapiens, UniProt P14416); assay: Displacement of [125I]IABN from human D2L receptor expressed in HEK cells measured after 60 mins by gamma counting method; assay type: cell-based
Homo sapiens = organism: Homo sapiens; assay: Selectivity ratio of Ki for displacement of [125I]IABN from human D2L receptor expressed in HEK cells to Ki for displacement of [125I]IABN from human D3R expressed in HEK cells; assay type: cell-based
Summary of the method: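 20 µM (+)-butaclamol defines nonspecific binding. Inhibitor over 5 log units, two points per decade, triplicates. Gamma counting. Single-site IC50 converted to Ki (Cheng–Prusoff), ≥3 experiments. Ratio is D2 Ki/D3 Ki.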

D(3) dopamine receptor [3] = target: T1, D(3) dopamine receptor; assay: Binding affinity to human D3 receptor expressed in CHO-K1 cells assessed as inhibition of dopamine-induced beta-arrestin recruitment preincubated for 30 mins followed by dopamine addition and measured after 90 mins by pathhunter assay
D(2) dopamine receptor [4] = target: T2, D(2) dopamine receptor; assay: Binding affinity to D2 receptor (unknown origin)

T1 sequence (P35462 whole entry): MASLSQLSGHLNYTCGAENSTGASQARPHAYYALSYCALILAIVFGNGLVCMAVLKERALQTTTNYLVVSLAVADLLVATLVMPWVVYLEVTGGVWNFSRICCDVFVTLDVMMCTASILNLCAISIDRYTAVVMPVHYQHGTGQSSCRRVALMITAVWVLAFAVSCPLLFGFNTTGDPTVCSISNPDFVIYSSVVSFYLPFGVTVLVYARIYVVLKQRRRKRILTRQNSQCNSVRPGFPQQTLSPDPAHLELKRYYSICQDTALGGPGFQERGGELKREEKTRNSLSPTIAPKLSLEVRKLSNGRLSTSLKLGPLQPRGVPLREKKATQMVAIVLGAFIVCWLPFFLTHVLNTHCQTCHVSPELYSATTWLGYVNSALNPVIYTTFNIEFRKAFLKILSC
T2 sequence (P14416 whole entry): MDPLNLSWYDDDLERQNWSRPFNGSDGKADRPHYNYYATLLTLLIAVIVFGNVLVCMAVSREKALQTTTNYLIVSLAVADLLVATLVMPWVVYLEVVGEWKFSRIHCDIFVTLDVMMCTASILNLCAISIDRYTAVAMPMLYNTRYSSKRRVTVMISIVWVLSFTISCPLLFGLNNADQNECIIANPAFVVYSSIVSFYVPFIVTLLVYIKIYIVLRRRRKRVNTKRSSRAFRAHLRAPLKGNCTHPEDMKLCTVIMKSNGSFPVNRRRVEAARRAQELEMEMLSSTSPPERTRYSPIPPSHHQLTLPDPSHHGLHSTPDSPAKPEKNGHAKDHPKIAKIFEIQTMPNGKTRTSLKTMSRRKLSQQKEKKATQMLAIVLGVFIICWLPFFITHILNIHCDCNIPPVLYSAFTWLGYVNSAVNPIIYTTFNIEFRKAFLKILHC

SMILES	pKi (D(3) dopamine receptor [1])	pKi (D(2) dopamine receptor [2])	pIC50 (D(3) dopamine receptor [3])	pKi (D(2) dopamine receptor [4])	Ratio Ki (Homo sapiens)
C=CCN1C[C@H](OC(=O)Nc2ccc(-c3ccsc3)cc2)C[C@@H]1CNC(=O)c1cc(CCCF)cc(OC)c1OC	5.17	< 4.39			> 6
C=CCN1C[C@H](OCc2ccncc2)C[C@H]1CNC(=O)c1cc(CCCF)cc(OC)c1OC	8.40	8.15			1.7
C=CCN1C[C@H](OCc2ccc(C(F)(F)F)cc2)C[C@H]1CNC(=O)c1cc(CCCF)cc(OC)c1OC	7.63	7.49			1.4
C=CCN1C[C@@H](OC(=O)Nc2ccc(-c3ccsc3)cc2)C[C@H]1CNC(=O)c1cc(CCCF)cc(OC)c1OC		5.01			16.5
C=CCN1C[C@H](OCCCNC(=O)c2ccc(-c3ccsc3)cc2)C[C@H]1CNC(=O)c1cc(CCCF)cc(OC)c1OC	8.38	7.87	8.09		3.2
C=CCO[C@@H]1C[C@@H](CNC(=O)c2cc(CCCF)cc(OC)c2OC)N(CC=C)C1	8.59	8.13			2.8
C=CCN1C[C@H](OCCCN)C[C@@H]1CNC(=O)c1cc(CCCF)cc(OC)c1OC	5.71	5.63			1.2
C=CCN1C[C@H](OCCCCN)C[C@H]1CNC(=O)c1cc(CCCF)cc(OC)c1OC	8.82	8.66			1.4
CCN1C[C@H](OC(=O)Nc2ccc(-c3ccsc3)cc2)C[C@H]1CNC(=O)c1cc(CCCF)cc(OC)c1OC	8.37	7.79	7.20		3.8
C=CCN1C[C@H](OCCO)C[C@H]1CNC(=O)c1cc(CCCF)cc(OC)c1OC	8.62	8.08			3.5
C=CCN1C[C@H](OCCN)C[C@H]1CNC(=O)c1cc(CCCF)cc(OC)c1OC	8.02	6.97	7.96		11.3
C=CCN1C[C@H](OCCCO)C[C@H]1CNC(=O)c1cc(CCCF)cc(OC)c1OC	8.14	7.85			1.9
C=CCN1C[C@H](OCc2ccc(F)cc2)C[C@H]1CNC(=O)c1cc(CCCF)cc(OC)c1OC	8.33	8.02			2
C=CCN1CCC[C@H]1CNC(=O)c1cc(CCCF)cc(OC)c1OC [FALLYPRIDE]				10.70	
CCN1C[C@H](OCCCN)C[C@H]1CNC(=O)c1cc(CCCF)cc(OC)c1OC	8.85	8.54	8.48		2.1
C=CCN1C[C@H](OC(=O)Nc2ccc(-c3ccsc3)cc2)C[C@H]1CNC(=O)c1cc(CCCF)cc(OC)c1OC	8.11	7.54	6.77		3.7
C=CCN1C[C@@H](OC(=O)Nc2ccc(-c3ccsc3)cc2)C[C@@H]1CNC(=O)c1cc(CCCF)cc(OC)c1OC		6.72			6.7
C=CCN1CC[C@H](OCCCN)[C@H]1CNC(=O)c1cc(CCCF)cc(OC)c1OC	8.21	7.67			3.5
C=CCN1C[C@H](OCCCN)C[C@H]1CNC(=O)c1cc(CCCF)cc(OC)c1OC	8.08	7.73	8.89		2.2

Now from value to molecule, other results behind:

pKi (D(3) dopamine receptor [1])	pKi (D(2) dopamine receptor [2])	pIC50 (D(3) dopamine receptor [3])	pKi (D(2) dopamine receptor [4])	SMILES	Ratio Ki (Homo sapiens)
8.77	8.60			C=CCN1C[C@H](OCc2cccnc2)C[C@H]1CNC(=O)c1cc(CCCF)cc(OC)c1OC	1.5
8.02				C=CCN1C[C@H](OCc2ccccc2)C[C@H]1CNC(=O)c1cc(CCCF)cc(OC)c1OC	
8.08	7.90			C=CCN1C[C@H](OC(=O)Nc2ccccc2C)C[C@H]1CNC(=O)c1cc(CCCF)cc(OC)c1OC	1.5
8.43	8.08			C=CCN1C[C@H](OC(=O)Nc2cccnc2)C[C@H]1CNC(=O)c1cc(CCCF)cc(OC)c1OC	2.2
8.39	8.00			C=CCN1C[C@H](OC(=O)Nc2ccccn2)C[C@H]1CNC(=O)c1cc(CCCF)cc(OC)c1OC	2.4
7.89	7.52			C=CCN1C[C@H](OC(=O)NCCc2ccccc2)C[C@H]1CNC(=O)c1cc(CCCF)cc(OC)c1OC	2.3
7.97	7.85			C=CCN1C[C@H](OC(=O)Nc2cccc(N(C)C)c2)C[C@H]1CNC(=O)c1cc(CCCF)cc(OC)c1OC	1.3
8.54	8.14			C=CCN1CC[C@H](OCc2ccccc2)[C@H]1CNC(=O)c1cc(CCCF)cc(OC)c1OC	2.5
8.21	8.11			C=CCN1C[C@H](OC(=O)Nc2ccsc2)C[C@H]1CNC(=O)c1cc(CCCF)cc(OC)c1OC	1.3
7.80	7.65	7.10		C=CCN1C[C@H](OC(=O)Nc2ccc(-c3ccccn3)cc2)C[C@H]1CNC(=O)c1cc(CCCF)cc(OC)c1OC	1.4
8.21	8.00			C=CCN1C[C@H](OC(=O)NCc2ccccc2)C[C@H]1CNC(=O)c1cc(CCCF)cc(OC)c1OC	1.6
7.82	8.08			C=CCN1C[C@H](OC(=O)Nc2ccoc2)C[C@H]1CNC(=O)c1cc(CCCF)cc(OC)c1OC	0.6
7.84	7.53			C=CCN1C[C@H](OC(=O)Nc2ccccc2)C[C@H]1CNC(=O)c1cc(CCCF)cc(OC)c1OC	2
7.90	7.73			C=CCN1C[C@H](OC(=O)Nc2cc(C)ccc2OC)C[C@H]1CNC(=O)c1cc(CCCF)cc(OC)c1OC	1.5
